Measured values gathered from unrelated publications.
Protocols differ between the studies behind these lines.
ache: Acetylcholinesterase (ache, Electrophorus electricus, UniProt O42275)
S1PR1: Sphingosine 1-phosphate receptor 1 (S1PR1, Homo sapiens, UniProt P21453)
STK17B: Serine/threonine-protein kinase 17B (STK17B, Homo sapiens, UniProt O94768)
STK32A: Serine/threonine-protein kinase 32A (STK32A, Homo sapiens, UniProt Q8WU08)

SMILES | target | test | system | setting | endpoint | result
COc1cc2c(cc1OC)C(=O)N(Cc1ccc3ccccc3n1)C2 | ache | enzyme activity, inhibitor | – | 1 µM | inhibition | 3.28%
CCCCCCCOc1ccc(CCC(N)(CO)COP(=O)(O)O)cc1C(F)(F)F (centres unmarked) | S1PR1 | calcium signal, agonist, fluorescence | – | – | Emax | 92%
COc1cc2c(cc1OC)C(=O)N(Cc1nccc3ccccc13)C2 | ache | enzyme activity, inhibitor | – | 1 µM | inhibition | -0.79%
NS(=O)(=O)c1ccc(CNc2nc(Nc3cccc(NC(=O)N4CCCC4)c3)ncc2C2CC2)cc1 | STK17B | enzyme activity, inhibitor, radiometric | – | 1 µM | remaining activity | 77%
CCCOc1ccc(OC)c(F)c1C(=O)c1ccc(C(=O)N[C@@H]2CNC[C@H]2NC(=O)c2ccc3[nH]ncc3c2)cc1 | RAC-gamma serine/threonine-protein kinase (AKT3, Homo sapiens, UniProt Q9Y243) | enzyme activity, inhibitor | – | 0.5 µM | remaining activity | 44%
CC(C)(C)c1nc2c(s1)c1nc(N)ncc1c1ccc(NS(=O)(=O)c3c(F)cccc3F)c(F)c12 | Mitogen-activated protein kinase kinase kinase 21 (MAP3K21, Homo sapiens, UniProt Q5TCX8) | enzyme activity, inhibitor, radiometric | – | 1 µM | remaining activity | 90%
COc1cc2c(cc1OC)C(=O)N(Cc1n[nH]c3ccccc13)C2 | ache | enzyme activity, inhibitor | – | 1 µM | inhibition | 5.12%
Brc1cnc(Nc2cccc(CN3CCOCC3)c2)nc1NCCc1c[nH]cn1 | STK17B | enzyme activity, inhibitor, radiometric | – | 1 µM | remaining activity | 4%
COc1cc2c(cc1OC)C(=O)N(Cc1ccccn1)C2 | ache | enzyme activity, inhibitor | – | 1 µM | inhibition | 4.59%
CC/C=C\C/C=C\C/C=C\C/C=C\C/C=C\C/C=C\CCC(=O)O | Polyunsaturated fatty acid lipoxygenase ALOX15 (ALOX15, Homo sapiens, UniProt P16050) | enzyme activity, substrate, absorbance | – | – | Km | 6.7 µM
Cc1nn(CC(F)(F)F)cc1Nc1ncc(C2CC2)c(NCCCNC(=O)C2CCC2)n1 | STK17B | enzyme activity, inhibitor, radiometric | – | 1 µM | remaining activity | 13%
CCc1cc(-c2noc(-c3cc(OC)nc(C4CCCC4)c3)n2)cc(C)c1OC[C@@H](O)CO | S1PR1 | calcium signal, agonist, fluorescence | HUVEC | – | Emax | 37%
COc1cc2c(cc1OC)C(=O)N(CC1CCN(Cc3cccc(C#N)c3)CC1)C2 | ache | enzyme activity, inhibitor | – | 1 µM | inhibition | 4.99%
N#Cc1ccc(/C=C/CN(CC[C@H](N)C(=O)O)C[C@H]2O[C@@H](n3cnc4c(N)ncnc43)[C@H](O)[C@@H]2O)cc1 | Histone-arginine methyltransferase CARM1 (CARM1, Homo sapiens, UniProt Q86X55) | enzyme activity, inhibitor | – | 1 µM | activity vs control | 100%
O=C(NCCCNc1nc(Nc2cccc(NC(=O)N3CCCC3)c2)ncc1I)c1cccs1 | STK17B | enzyme activity, inhibitor, radiometric | – | 1 µM | remaining activity | 4%
Cn1c2c(c3ccc(Cl)c(Cl)c31)C(C#N)C1(CCOCC1)NC2=O (centres unmarked) | STK32A | thermal stability, DSF | – | 10 µM | ΔTm | -0.3 °C
CC(C)(C)c1nc(-c2cccc(NS(=O)(=O)c3c(F)cccc3F)c2F)c(-c2ccnc(N)n2)s1 | Ribosomal protein S6 kinase beta-2 (RPS6KB2, Homo sapiens, UniProt Q9UBS0) | enzyme activity, inhibitor, radiometric | – | 1 µM | remaining activity | 98%
N#CC1c2c([nH]c3c(Cl)c(Cl)ccc23)C(=O)NC12CCCCC2 (racemic) | STK32A | thermal stability, DSF | – | 10 µM | ΔTm | 0.1 °C
O=C(NCCCNc1nc(Nc2cccc(CN3CCOCC3)c2)ncc1C1CC1)C1CCC1 | STK17B | enzyme activity, inhibitor, radiometric | – | 1 µM | remaining activity | 7%
COc1cc2c(cc1OC)C(=O)N(CCc1c[nH]c3ccccc13)C2 | ache | enzyme activity, inhibitor | – | 1 µM | inhibition | -4.59%
CN1CCc2cc(Nc3ncc(C4CC4)c(NCCCNC(=O)C4CCC4)n3)ccc2C1 | STK17B | enzyme activity, inhibitor, radiometric | – | 1 µM | remaining activity | 4%
COc1ccc2[nH]cc(CCN3Cc4cc(OC)c(OC)cc4C3=O)c2c1 | ache | enzyme activity, inhibitor | – | 1 µM | inhibition | 3.28%
O=C(NCCCNc1nc(Nc2cccc(NC(=O)N3CCCC3)c2)ncc1Br)C1CCC1 | STK17B | enzyme activity, inhibitor, radiometric | – | 1 µM | remaining activity | 0%
O[C@@H]1[C@H](O)CO[C@H]1n1cnc2c(NCc3cccc(Cl)c3)nc(Cl)nc21 | Adenosine receptor A1 (ADORA1, Homo sapiens, UniProt P30542) | ligand displacement, radioligand | – | 10 µM, cell membranes | inhibition | 36%
NS(=O)(=O)c1ccc(CNc2ccnc(Nc3cccc(NC(=O)N4CCCC4)c3)n2)cc1 | STK17B | enzyme activity, inhibitor, radiometric | – | 1 µM | remaining activity | 96%
Cn1c2c(Cl)c(Cl)ccc2c2cn[nH]c(=O)c21 | STK32A | thermal stability, DSF | – | 10 µM | ΔTm | -0.4 °C
